# Measurements from PMC10162598 (Asian Pacific Journal of Cancer Prevention : APJCP, 2023).
# Where “and” joins values, the source holds several entries; their conditions need not be identical. Equal entries are not always repeated.
# Experiments:
# HuCCT-1 (CCA cell line) = test: Antiproliferative MTT assay, HuCCT-1; format: cell-based, human; conditions: for Selectivity index (SI): ratio of the IC50 in HuCCT-1 and OUMS-36T-1 cells; for IC25 (concentration that inhibits cell growth by 25%) / IC50 (concentration that inhibits cell growth by 50%): HuCCT-1, MTT, 72 hours, mean±SD
# Outline: (§1)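 Cells (8,000/well; HuCCT-1 in RPMI-1640, OUMS-36T-1 in DMEM, both with 10% FBS) were preincubated 24 h at 37°C, 5% CO2, then exposed to test compound for 72 h. Natural product range was 1.95–250 µg/ml. MTT (5 mg/ml stock) was added for 3.5 h, formazan dissolved in DMSO, and A590 read. IC25/IC50 came from dose-response analysis. SI = HuCCT-1 vs OUMS-36T-1 IC50 ratio. Three experiments, triplicate.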
# YAP [1] = test: RT-PCR mRNA expression of YAP in HuCCT-1; format: cell-based, human; conditions: HuCCT-1, 72 hours
# YAP [2] = test: Western blot protein expression of YAP in HuCCT-1; format: cell-based, human; conditions: HuCCT-1, 72 hours, at IC25
# Outline: (§2)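 After 72 h exposure to test compound, HuCCT-1 cells were lysed in RIPA buffer with protease inhibitor, and protein was quantified by BCA. Lysates were resolved by SDS-PAGE and transferred to nitrocellulose. Membranes were probed overnight with primary antibodies (target and β-actin), then an AP-conjugated anti-rabbit secondary. Bands were quantified by densitometry. Three experiments, each in triplicate.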
# Notch1 receptor = test: RT-PCR mRNA expression of Notch1 receptor in HuCCT-1; format: cell-based, human; conditions: HuCCT-1, 72 hours
# [3] = tested on: OUMS-36T-1 (normal human cell line); test: Antiproliferative MTT assay, OUMS-36T-1; format: cell-based; conditions: OUMS-36T-1, MTT, 72 hours, mean±SD
# Outline: as §1
# mTOR = test: Western blot protein expression of mTOR in HuCCT-1; format: cell-based, human; conditions: HuCCT-1, 72 hours, at IC25
# Outline: as §2
# PI3K [4] = test: Western blot protein expression of PI3K in HuCCT-1; format: cell-based, human; conditions: HuCCT-1, 72 hours, at IC50
# Outline: as §2
# JAG1 ligand [5] = test: RT-PCR mRNA expression of JAG1 ligand in HuCCT-1; format: cell-based, human; conditions: HuCCT-1, 72 hours, at IC25
# PI3K [6] = test: RT-PCR mRNA expression of PI3K in HuCCT-1; format: cell-based, human; conditions: HuCCT-1, 72 hours
# JAG1 ligand [7] = test: Western blot protein expression of JAG1 ligand in HuCCT-1; format: cell-based, human; conditions: HuCCT-1, 72 hours, at IC25
# Outline: as §2
SMILES,Selectivity index (SI) (HuCCT-1 (CCA cell line)),IC25 (concentration that inhibits cell growth by 25%) (HuCCT-1 (CCA cell line)) [µg/mL],IC25 (concentration that inhibits cell growth by 25%) [3] [µg/mL],IC50 (concentration that inhibits cell growth by 50%) [3] [µg/mL],"YAP gene expression, fold-change (YAP [1]; at high concentration (IC50)) [fold]","YAP gene expression, fold-change (YAP [1]; at low concentration (IC25)) [fold]",IC50 (concentration that inhibits cell growth by 50%) (HuCCT-1 (CCA cell line)),further results
O=c1ncccn1[C@@H]1O[C@H](CO)[C@@H](O)[C@H]1O [Zebularine],4.41,,,,,,,"YAP gene expression, fold-change (YAP [1]; concentration not given): 0.647 fold"
C/C=C/C#CC#C/C=C/c1ccco1 [Atractylodin],,13.44 ± 6.28,10.08 ± 4.27,24.47 ± 8.46,2.219,0.086,,"YAP protein expression, fold (YAP [2]): 0.819 fold; Notch1 receptor gene expression, fold of control (Notch1 receptor; at IC25 and IC50 concentrations (low and high)): 0.042 fold; mTOR protein expression, fold (mTOR): 1.67 fold"
C=C1CCC[C@]2(C)CC[C@@H](C(C)(C)O)C[C@@H]12 [β-eudesmol],1.68,6.37 ± 2.53,18.12 ± 7.43,,1.978,0.280,,
C[C@H](NC(=O)Cc1cc(F)cc(F)c1)C(=O)N[C@H](C(=O)OC(C)(C)C)c1ccccc1 [DAPT],,,,150.29 ± 23.79,,,88.98 µg/mL and 89.88 ± 36.11 µg/mL,
Nc1ccn([C@@H]2O[C@H](CO)[C@@H](O)C2(F)F)c(=O)n1 [Gemcitabine],14.05,0.22 ± 0.35,3.40 ± 5.78,,,,4.97 ± 5.09 µg/mL,"PI3K protein expression, fold (PI3K [4]): 0.677 fold; JAG1 ligand gene expression, fold (JAG1 ligand [5]): 1.344 fold; Notch1 receptor gene expression, fold of control (Notch1 receptor; at IC50): 0.318 fold; PI3K gene expression, fold (PI3K [6]; at IC25): 1.4 fold; PI3K gene expression, fold (PI3K [6]; at IC50): 2.25 fold; JAG1 ligand protein expression, fold (JAG1 ligand [7]): 0.610 fold"
